T cruzi growth-1 – T. cruzi proliferation inhibition; T. cruzi beta-gal in NIH3T3, GalScreen luminescence, 90 h; inhibition, % at 8.34 µM; actives 5.9% (n = 77,000);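 active = mean inhibition above about 93%, with at least 55% of replicates each passing it, limit read from the data, passing the limit was not always enough; inconclusive = only one of those two conditions holds; inactive = neither condition holds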
IDH1 R132H inh – blocks human IDH1 R132H reductase activity. O75874. diaphorase/resazurin fluorescence, 60 min. inhibition, % at 10 µM. actives 0.18% (n = 70,000). AID 624101; in the data active = inhibition above about 34%; inconclusive = no clear call, values can overlap the other calls; inactive = below about 11%
KDM4C inh – blocks human GASC-1 (KDM4C) demethylase activity | GST-KDM4C 2-372, H3K9me3 peptide, LANCE TR-FRET | inhibition, % at 12.5 µM | actives 0.15% (n = 96,000) | AID 720574;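 active = mean replicate inhibition above about 25%, with at least 55% of replicates also reaching it, limit read from the data, passing the limit was not always enough; inconclusive = only one of those two conditions met; inactive = neither condition met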
Target sequence (Q9H3R0 2-372 limits assumed): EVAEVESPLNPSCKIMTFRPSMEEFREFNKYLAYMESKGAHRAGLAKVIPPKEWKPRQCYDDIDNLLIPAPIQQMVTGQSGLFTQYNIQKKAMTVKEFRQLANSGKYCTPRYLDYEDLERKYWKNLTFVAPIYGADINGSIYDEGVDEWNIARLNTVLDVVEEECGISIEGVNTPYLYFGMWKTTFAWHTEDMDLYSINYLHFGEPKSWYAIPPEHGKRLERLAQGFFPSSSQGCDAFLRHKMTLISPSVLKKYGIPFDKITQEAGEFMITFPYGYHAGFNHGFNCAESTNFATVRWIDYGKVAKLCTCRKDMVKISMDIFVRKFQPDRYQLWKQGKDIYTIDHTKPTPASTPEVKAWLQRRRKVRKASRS
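Test system: N-terminal GST-fused human GASC-1 (KDM4C) fragment, residues 2-372; quantity: GASC-1 enzyme at 10 nM final in reaction; dosing: single dose; schedule: 30 min demethylation and 1 h detection at room temperature; signal: LANCE TR-FRET, excitation 340 nm, emissions 618 and 671 nm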
T cruzi growth-2 – Trypanosoma cruzi proliferation inhibition; inhibition, % at 8.35 µM; shares compounds with T cruzi growth-1; T. cruzi beta-gal in NIH3T3, GalScreen luminescence, 90 h; actives 72% (n = 5,600);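 active = mean replicate inhibition above about 95% and at least 55% of replicates individually reaching it, limit read from the data; inconclusive = only one of the two criteria is met; inactive = neither criterion is met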
T cruzi growth-3 – inhibitors of T. cruzi proliferation; shares compounds with T cruzi growth-1; T. cruzi beta-gal in NIH3T3, GalScreen luminescence, 90 h; inhibition, % at 2.09 µM; actives 21% (n = 5,600); AID 651740;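 active = mean inhibition above about 95%, with at least 55% of replicates also reaching it, limit read from the data; inconclusive = meets just one of the two conditions; inactive = meets neither condition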
3T3 cytotox – cytotoxicity in mouse NIH/3T3 fibroblasts | shares compounds with T cruzi growth-1 | NIH/3T3 viability, CellTiter-Glo ATP luminescence, 90 h | cytotoxicity (signal decrease), % at 8.35 µM | actives 14% (n = 5,600) | AID 651742;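 active = mean signal decrease across replicates above about 35% based on untreated-well scatter, with enough replicates individually passing, limit read from the data; inconclusive = no rule stated though some were filed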
3T3 cytotox 2 – NIH/3T3 (mouse) viability loss. shares compounds with T cruzi growth-1. NIH/3T3 viability, CellTiter-Glo ATP luminescence, 90 h. inhibition, % at 24.9 µM. actives 56% (n = 5,600);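 active = mean loss of cell viability signal at or above a set limit, and enough replicates individually reaching it; inconclusive = meets only the mean limit or only the replicate share; inactive = meets neither condition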
Hits are given with their value; . = inactive; ? = inconclusive; / = no result shown. The entries come from a sample that favours hits as a whole.

SMILES	T cruzi growth-1	IDH1 R132H inh	KDM4C inh	T cruzi growth-2	T cruzi growth-3	3T3 cytotox	3T3 cytotox 2
COc1ccc(S(=O)(=O)N(C)C[C@@H]2OCCCC[C@@H](C)Oc3ccc(NC(=O)Nc4ccccc4)cc3C(=O)N([C@@H](C)CO)C[C@H]2C)cc1	?	.	.	111	.	.	.
CCC(=O)N1CC[C@H]2[C@@H]1c1cc(-c3cccc(F)c3)ccc1N(C)[C@H]2CO	.	/	.	/	/	/	/
COc1cccc(-c2ccc([C@H]3[C@@H](C#N)N(C(=O)Cc4ccccc4)[C@@H]3CO)cc2)c1	97.3	/	.	109.6	.	.	42.9
COc1cccc(-c2ccc3c(c2)O[C@@H](CN(C)C(=O)C2CCC2)[C@@H](C)CN([C@H](C)CO)S3(=O)=O)c1	.	.	.	/	/	/	/
NC(=O)CSCC(=O)Nc1ccccc1F	/	.	/	/	/	/	/
C/C=C/c1ccc([C@@H]2[C@@H](CO)N(c3nc(-c4ccccc4)cs3)[C@H]2C#N)cc1	/	/	.	/	/	/	/
C[C@@H]1CN([C@H](C)CO)C(=O)Cc2cc(NC(=O)Cc3cn(C)c4ccccc34)ccc2O[C@H]1CN(C)Cc1ccc(Cl)c(Cl)c1	?	.	.	98	.	.	43
COc1ccc(-c2ccc([C@@H]3[C@H]4CN(C(=O)c5ccc6c(c5)OCO6)CCCCN4[C@H]3CO)cc2)cc1	112	/	.	101	.	.	104
C[C@@H]1CN([C@H](C)CO)C(=O)c2cccc(NC(=O)c3ccncc3)c2O[C@@H]1CN(C)Cc1ccncc1	.	.	.	/	/	/	/
O=C(C[C@H]1C[C@H]2c3cc(NS(=O)(=O)c4ccc(F)cc4)ccc3O[C@H]2[C@@H](CO)O1)NCc1ccc(Oc2ccccc2)cc1	119.5	.	.	101.1	.	.	.
COc1ccc(C(=O)Nc2ccc3nc(SCC(=O)N4CCOCC4)sc3c2)cc1OC	/	.	/	/	/	/	/
C[C@@H]1CN([C@H](C)CO)S(=O)(=O)c2ccc(C#Cc3ccc(F)cc3)cc2O[C@H]1CN(C)C(=O)NC1CCCCC1	.	/	.	/	/	/	/
Cc1noc(C)c1NC(=O)N(C)C[C@@H]1OCc2cn(nn2)CCCC(=O)N([C@H](C)CO)C[C@@H]1C	?	.	.	.	.	.	.
Cc1cccc(S(=O)(=O)N2CC[C@@H]3[C@@H](CO)N(C)c4ccc(Br)cc4[C@@H]32)c1	.	/	.	/	/	/	/
CO[C@@H]1CN(C)C(=O)c2cc(NC(=O)C3CCCCC3)ccc2OC[C@H](C)NC[C@@H]1C	.	.	.	/	/	/	/
CC(C)OCCCNc1ncnc(N)c1[N+](=O)[O-]	/	.	/	/	/	/	/
CCC(=O)Nc1ccc2c(c1)C(=O)N(C)[C@H]1CC[C@H](CC(=O)Nc3ccccc3OC)O[C@@H]1CO2	.	/	.	/	/	/	/
COc1ccc(C#Cc2ccc3c(c2)O[C@H](CN(C)C(=O)NC2CCCCC2)[C@@H](C)CN([C@H](C)CO)S3(=O)=O)cc1	?	.	.	106.3	.	.	32.6
COC(=O)C[C@H]1[C@]2(C)C3=C(C)[C@H](c4ccoc4)C[C@H]3O[C@@H]2[C@H](O)C2[C@](C)(C(=O)OC)C=CC(=O)[C@@]21C (some centres not stated)	/	.	/	/	/	/	/
COCC(=O)N1CC[C@@H]2[C@H]1c1cc(-c3cccc(F)c3)ccc1N(C)[C@H]2CO	102	/	.	107	.	.	.
COc1ccc(CN(C)C[C@@H]2Oc3ccc(NS(=O)(=O)c4ccc(OC)cc4)cc3CC(=O)N([C@H](C)CO)C[C@H]2C)cc1	105	.	.	103	.	.	.
CCCc1ccc(-c2cc(C(=O)NCc3ccccn3)c3ccccc3n2)cc1	/	.	/	/	/	/	/
O=C(C[C@@H]1C[C@H]2c3cc(NS(=O)(=O)c4ccc(F)cc4)ccc3O[C@H]2[C@H](CO)O1)NCc1ccccc1	.	.	.	/	/	/	/
CCOC(=O)c1c(-c2ccccc2)csc1NC(=O)Cn1cnc2ccccc2c1=O	/	.	/	/	/	/	/
COc1cccc(CNc2nc3ccccc3n2CCN2CCOCC2)c1O	/	.	/	/	/	/	/
SMILES	T cruzi growth-1	IDH1 R132H inh	KDM4C inh	T cruzi growth-2	T cruzi growth-3	3T3 cytotox	3T3 cytotox 2
O=C(Nc1ccccc1)N1CCCCN2[C@H](C1)[C@H](c1ccc(C#CC3CC3)cc1)[C@@H]2CO	.	/	.	/	/	/	/
COC1=CC(=O)OC(CCc2ccc(OC)c(OC)c2)C1 (configuration not stated)	/	.	/	/	/	/	/
CCOc1cccc(/C=N/NC(=O)c2cccc(C(=O)NO)c2)c1OCC	/	.	/	/	/	/	/
C[C@H]1CCCCO[C@H](CN(C)C(=O)Nc2ccc(C(F)(F)F)cc2)[C@@H](C)CN([C@@H](C)CO)C(=O)c2cc(N(C)C)ccc2O1	99	/	.	100	.	.	.
C[C@@H]1CN([C@@H](C)CO)S(=O)(=O)c2ccc(C3=CCCC3)cc2O[C@H]1CN(C)C(=O)c1ccc(F)cc1	/	.	.	/	/	/	/
O=S(=O)(c1ccccc1)N1CCCCN2[C@@H](CO)[C@@H](c3ccc(-c4ccccc4)cc3)[C@@H]2C1	.	/	.	/	/	/	/
C[C@H]1CCCCO[C@@H](CN(C)Cc2ccc(C(F)(F)F)cc2)[C@@H](C)CN([C@@H](C)CO)C(=O)c2cc(NC(=O)Nc3cccc4ccccc34)ccc2O1	?	/	.	108	108	.	.
C[C@H](CO)N1C[C@H](C)[C@@H](CN(C)Cc2cccnc2)Oc2cc(C#CC3CCCCC3)ccc2S1(=O)=O	.	/	.	/	/	/	/
CC(C)Oc1ccccc1-c1nc(SCC(N)=O)n[nH]1	/	.	/	/	/	/	/
CN1C(=O)c2cc(NC(=O)Cc3cccs3)ccc2OC[C@@H]2O[C@H](CC(=O)N[C@H]3CCN(Cc4ccccc4)C3)CC[C@H]21	.	/	.	/	/	/	/
COCC(=O)Nc1ccc2c(c1)C(=O)N(C)[C@H]1CC[C@H](CC(=O)Nc3ccccc3OC)O[C@@H]1CO2	111.6	/	/	?	.	.	.
C[C@H](CO)N1C[C@H](C)[C@@H](CN(C)Cc2ccccc2)OCCCC[C@H](C)Oc2ccc(NS(=O)(=O)c3ccc(Cl)cc3)cc2C1=O	.	/	.	/	/	/	/
Cn1c(CN2CCOCC2)nnc1SCC(=O)Nc1ccc2ccccc2c1	/	.	/	/	/	/	/
COc1ccccc1S(=O)(=O)N(C)C[C@H]1Oc2cc(/C=C/c3ccccc3)ccc2S(=O)(=O)N([C@H](C)CO)C[C@@H]1C	131	.	38	106	97	.	25
Oc1cc2c(c(Cl)c1O)CCNC[C@@H]2c1ccccc1	/	.	/	/	/	/	/
C/C=C/c1ccc2c(c1)O[C@H](CN(C)C(=O)c1ccccc1)[C@H](C)CN([C@@H](C)CO)S2(=O)=O	/	.	.	/	/	/	/
COc1ccc(-c2ccc3c(c2)O[C@H](CN(C)C(=O)c2ccccc2F)[C@@H](C)CN([C@H](C)CO)S3(=O)=O)cc1	108	.	.	102	.	.	36
